Residue numbers refer to the chain shown, from its start. Activity calls are given as the source filed them. No cut-off for these calls is given here.
Assays:
[1] = molecular target: T1, Tyrosine-protein phosphatase non-receptor type 11 (Homo sapiens) (UniProt Q06124); assay: Stable inhibition of human wild-type full length SHP2 at 5 to 20 uM using H-Glu-Phe-pTyr-Ala-Glu-Val-Gly-Arg-Ser-ProPro-Asp-Pro-Ala-Lys as substrate followed by 3 times wash out with phosphate buffer by phosphatase assay
T1 sequence (whole entry): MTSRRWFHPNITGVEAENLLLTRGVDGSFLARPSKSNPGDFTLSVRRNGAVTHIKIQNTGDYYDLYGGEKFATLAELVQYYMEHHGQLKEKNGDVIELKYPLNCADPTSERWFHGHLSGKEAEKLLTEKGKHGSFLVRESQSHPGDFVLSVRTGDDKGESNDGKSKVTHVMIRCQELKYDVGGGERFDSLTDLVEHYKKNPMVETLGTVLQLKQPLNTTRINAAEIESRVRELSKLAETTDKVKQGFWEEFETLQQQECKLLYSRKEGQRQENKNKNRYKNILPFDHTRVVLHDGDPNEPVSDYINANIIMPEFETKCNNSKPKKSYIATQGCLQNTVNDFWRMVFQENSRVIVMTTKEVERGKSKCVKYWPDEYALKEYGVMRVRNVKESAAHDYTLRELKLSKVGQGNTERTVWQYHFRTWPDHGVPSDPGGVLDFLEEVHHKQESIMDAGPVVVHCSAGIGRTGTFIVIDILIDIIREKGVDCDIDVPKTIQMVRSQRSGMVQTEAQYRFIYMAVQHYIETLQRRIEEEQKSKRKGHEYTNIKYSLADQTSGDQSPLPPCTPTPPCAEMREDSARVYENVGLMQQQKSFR

[2] = molecular target: T1, Tyrosine-protein phosphatase non-receptor type 11 (Homo sapiens); assay: Binding affinity to full length wild type GST-tagged SHP2 (unknown origin) luminescence spectrometry-based quenching assay
In short: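 Intrinsic fluorescence quenching of full-length WT GST-SHP2 held at 3.0 µM in 20 mM Tris-HCl pH 7.5 while compound concentration is increased. Excitation 295 nm, emission 360–500 nm. Compound-alone fluorescence subtracted; intensities are relative. Triplicates shown from one of three repeats.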

[3] = molecular target: T2, Tyrosine-protein phosphatase non-receptor type 11 (Mus musculus) (UniProt P35235); assay: Inhibition of SHP2 in mouse Ba/F3 cells assessed as reduction in IL3-stimulated STAT5 phosphorylation pretreated for 4 hrs followed by IL3 stimulation and measured after 5 to 60 mins by Western blot analysis; type: cell-based
T2 sequence (whole entry): T1 sequence (whole entry) with M450V, A550V, K590R
In short: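 Ba/F3 cells starved overnight in serum- and cytokine-free RPMI1640. Treated with 20 µM compound for 4 h, then IL-3 (2 ng/mL) for the indicated times. RIPA lysates (50 µg) immunoblotted for p-Erk, p-Akt, p-Jak2 and p-Stat5, then reprobed for total proteins. Representative of three experiments.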

[4] = test system: NCI-H661; assay: Growth inhibition of human NCI-H661 cells after 48 hrs by cell proliferation-based assay; type: functional
In short: (§1)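 H661 (PTPN11 N58S/+) and H596 (WT PTPN11) lung cancer cells exposed to a concentration series for 48 h, DMSO as control. Cell number measured by One Solution proliferation assay. Triplicates from one of three repeated experiments.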

[5] = molecular target: T1, Tyrosine-protein phosphatase non-receptor type 11 (Homo sapiens); assay: Binding affinity to His-tagged SHP2 (unknown origin) assessed as melting temperature at 10 uM measured every 50 secs by thermal shift assay (reference value: 43.5 +/- 0.95 degC)
[6] = test system: NCI-H661; assay: Induction of cell cycle arrest in human NCI-H661 cells at 10 to 20 uM after 24 hrs by propidium iodide-staining based FACS analysis; type: functional
In short: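 H661 cells treated with 0, 10 or 20 µM for 24 h; cell cycle profile by propidium iodide staining and FACS. Profiles are representative of three independent experiments.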

[7] = test system: NCI-H661; assay: Growth inhibition of PTPN11 N58S mutant harboring human NCI-H661 cells after 48 hrs by cell proliferation-based assay; type: functional; in short: as §1
[8] = molecular target: T2, Tyrosine-protein phosphatase non-receptor type 11 (Mus musculus); assay: Inhibition of PTPN11 in PTPN11-expressing mouse embryonic fibroblasts assessed as inhibition of cell growth at 6 uM after 24 to 72 hrs by cell proliferation-based assay
In short: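 Ptpn11 fl/fl and Ptpn11 +/+ MEFs, both Ade-Cre+, infected with adeno-Cre, then given 6 µM compound or DMSO. Growth measured at 24, 48 and 72 h by One Solution proliferation assay. SHP2 loss confirmed by immunoblot. Triplicates from one of three experiments.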

[9] = test system: T3, Tyrosine-protein phosphatase non-receptor type 11 (Mus musculus), P35235 [E76K]; assay: Inhibition of PTPN11 E76K mutant in mouse embryonic fibroblasts assessed as inhibition of cell growth at 6 uM after 24 to 72 hrs by cell proliferation-based assay
T3 sequence (whole entry): T1 sequence (whole entry) with E76K, M450V, A550V, K590R
In short: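 Ptpn11 E76K/+ and Ptpn11 +/+ MEFs treated with 6 µM compound; cell number read by One Solution proliferation assay. Triplicates from one of three experiments.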

- inhibition [1]: Active
- Activity [2]: Dose-dependent effect
- inhibition [3]: Dose-dependent effect
- Tm [5]: 47.2 °C
- growth inhibition (GI) [8]: Active
- growth inhibition (GI) [9]: Active
SMILES: CCOc1cc(O)c(C(=O)/C=C/c2ccc(Cl)cc2Cl)cc1CN1CCC=C(n2c(=O)[nH]c3ccccc32)C1
- growth inhibition (GI) [4]: Dose-dependent effect
- Activity [6]: Active
- growth inhibition (GI) [7]: Active

Source: ChEMBL document CHEMBL4422612, “Small Molecule Inhibitor that Stabilizes the Autoinhibited Conformation of the Oncogenic Tyrosine Phosphatase SHP2” (J Med Chem, 2019)
